Results taken from ChEMBL document CHEMBL4715736, “Identification of anticancer agents based on the thieno[2,3-b]pyridine and 1H-pyrazole molecular scaffolds” (2016).

What was measured:
Type in all cases: functional
NCI-H23 = assay: Growth inhibition of human NCI-H23 cells assessed as cell growth at 10 uM incubated for 48 hrs by sulforhodamine B assay relative to control; conditions: read-out: Activity
Method in brief: (§1)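 Submitted to the NCI Developmental Therapeutics Program for the NCI60 human tumour cell line panel. First screen at a single 10 µM concentration. Read-out is growth relative to untreated control cells set at 100%.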

NCI-H322M = assay: Growth inhibition of human NCI-H322M cells assessed as cell growth at 10 uM incubated for 48 hrs by sulforhodamine B assay relative to control; conditions: read-out: Activity; method in brief: as §1
T47D = assay: Growth inhibition of human T47D cells assessed as cell growth at 10 uM incubated for 48 hrs by sulforhodamine B assay relative to control; conditions: read-out: Activity
Method in brief: (§2)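 Run by the NCI Developmental Therapeutics Program as part of its 60-line human tumour panel. Each compound tested at a single 10 µM dose. Growth expressed as % relative to untreated control cells (100%).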

MCF7 = assay: Growth inhibition of human MCF7 cells assessed as cell growth at 10 uM incubated for 48 hrs by sulforhodamine B assay relative to control; conditions: read-out: Activity; method in brief: as §1
CAKI-1 = assay: Growth inhibition of human CAKI-1 cells assessed as cell growth at 10 uM incubated for 48 hrs by sulforhodamine B assay relative to control; conditions: read-out: Activity
Method in brief: (§3)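 NCI Developmental Therapeutics Program NCI60 panel. Compounds that were active in the 10 µM one-dose screen went on to dose–response testing. Growth at each concentration is expressed relative to untreated control (100%). GI50 (concentration giving 50% of maximal inhibition of proliferation) and TGI (concentration giving total growth inhibition) were derived from the curves.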

UACC-62 [1] = assay: Growth inhibition of human UACC-62 cells assessed as cell growth at 10 uM incubated for 48 hrs by sulforhodamine B assay relative to control; conditions: read-out: Activity; method in brief: as §2
CCRF-CEM = assay: Growth inhibition of human CCRF-CEM cells assessed as cell growth at 10 uM incubated for 48 hrs by sulforhodamine B assay relative to control; conditions: read-out: Activity; method in brief: as §3
SNB-19 = assay: Growth inhibition of human SNB-19 cells assessed as cell growth at 100 uM incubated for 48 hrs by sulforhodamine B assay relative to control; conditions: read-out: Activity
RPMI-8226 = assay: Growth inhibition of human RPMI-8226 cells assessed as cell growth at 10 uM incubated for 48 hrs by sulforhodamine B assay relative to control; conditions: read-out: Activity; method in brief: as §2
SK-MEL-2 = assay: Growth inhibition of human SK-MEL-2 cells assessed as cell growth at 10 uM incubated for 48 hrs by sulforhodamine B assay relative to control; conditions: read-out: Activity; method in brief: as §2
HCC 2998 = assay: Growth inhibition of human HCC 2998 cells assessed as cell growth at 10 uM incubated for 48 hrs by sulforhodamine B assay relative to control; conditions: read-out: Activity; method in brief: as §3
NCI-H460 = assay: Growth inhibition of human NCI-H460 cells assessed as cell growth at 0.1 uM incubated for 48 hrs by sulforhodamine B assay relative to control; conditions: read-out: Activity
M14 = assay: Growth inhibition of human M14 cells assessed as cell growth at 0.01 uM incubated for 48 hrs by sulforhodamine B assay relative to control; conditions: read-out: Activity
HT-29 = assay: Growth inhibition of human HT-29 cells assessed as cell growth at 10 uM incubated for 48 hrs by sulforhodamine B assay relative to control; conditions: read-out: Activity; method in brief: as §1
SK-OV-3 = assay: Growth inhibition of human SK-OV-3 cells assessed as cell growth at 10 uM incubated for 48 hrs by sulforhodamine B assay relative to control; conditions: read-out: Activity; method in brief: as §2
OVCAR-8 = assay: Growth inhibition of human OVCAR-8 cells assessed as cell growth at 10 uM incubated for 48 hrs by sulforhodamine B assay relative to control; conditions: read-out: Activity; method in brief: as §2
NCI/ADR-RES = assay: Growth inhibition of human NCI/ADR-RES cells assessed as cell growth at 10 uM incubated for 48 hrs by sulforhodamine B assay relative to control; conditions: read-out: Activity; method in brief: as §1
COLO 205 = assay: Growth inhibition of human COLO 205 cells assessed as cell growth at 1 uM incubated for 48 hrs by sulforhodamine B assay relative to control; conditions: read-out: Activity; method in brief: as §3
SK-MEL-28 = assay: Growth inhibition of human SK-MEL-28 cells assessed as cell growth at 10 uM incubated for 48 hrs by sulforhodamine B assay relative to control; conditions: read-out: Activity; method in brief: as §2
MDA-MB-468 = assay: Growth inhibition of human MDA-MB-468 cells assessed as cell growth at 10 uM incubated for 48 hrs by sulforhodamine B assay relative to control; conditions: read-out: Activity; method in brief: as §1
TK-10 = assay: Growth inhibition of human TK-10 cells assessed as cell growth at 10 uM incubated for 48 hrs by sulforhodamine B assay relative to control; conditions: read-out: Activity; method in brief: as §2
U-251 = assay: Growth inhibition of human U-251 cells assessed as cell growth at 10 uM incubated for 48 hrs by sulforhodamine B assay relative to control; conditions: read-out: Activity; method in brief: as §2
SR = assay: Growth inhibition of human SR cells assessed as cell growth at 10 uM incubated for 48 hrs by sulforhodamine B assay relative to control; conditions: read-out: Activity; method in brief: as §2
BT-549 = assay: Growth inhibition of human BT-549 cells assessed as cell growth at 10 uM incubated for 48 hrs by sulforhodamine B assay relative to control; conditions: read-out: Activity
Method in brief: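 NCI Developmental Therapeutics Program NCI60 human tumour cell line panel, one-dose primary screen with every compound at 10 µM. Growth is expressed as % of untreated control cells (100%).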

A498 = assay: Growth inhibition of human A498 cells assessed as cell growth at 10 uM incubated for 48 hrs by sulforhodamine B assay relative to control; conditions: read-out: Activity; method in brief: as §3
HCT-15 = assay: Growth inhibition of human HCT-15 cells incubated for 48 hrs by sulforhodamine B assay
Method in brief: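 NCI60 panel at the NCI Developmental Therapeutics Program. Only compounds active in the 10 µM screen went to dose-response testing. GI50, the concentration giving 50% of maximal inhibition of proliferation, and TGI, the concentration giving total growth inhibition, were derived from the dose-response curves.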

KM12 = assay: Growth inhibition of human KM12 cells assessed as cell growth at 10 uM incubated for 48 hrs by sulforhodamine B assay relative to control; conditions: read-out: Activity; method in brief: as §1
HOP-92 = assay: Growth inhibition of human HOP-92 cells assessed as cell growth at 10 uM incubated for 48 hrs by sulforhodamine B assay relative to control; conditions: read-out: Activity; method in brief: as §1
UACC-62 [2] = assay: Growth inhibition of human UACC-62 cells incubated for 48 hrs by sulforhodamine B assay
Method in brief: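 NCI DTP 60-line human tumour panel. Dose-response curves were run only for ligands active in the initial 10 µM screen. GI50 (concentration giving 50% of maximal inhibition of proliferation) and TGI (concentration giving total growth inhibition) were derived from these curves.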

LOX IMVI = assay: Growth inhibition of human LOX IMVI cells assessed as cell growth at 10 uM incubated for 48 hrs by sulforhodamine B assay relative to control; conditions: read-out: Activity; method in brief: as §1
SN12C = assay: Growth inhibition of human SN12C cells assessed as cell growth at 10 uM incubated for 48 hrs by sulforhodamine B assay relative to control; conditions: read-out: Activity; method in brief: as §2
NCI-H522 = assay: Growth inhibition of human NCI-H522 cells assessed as cell growth at 10 uM incubated for 48 hrs by sulforhodamine B assay relative to control; conditions: read-out: Activity; method in brief: as §1

Structure (SMILES)	growth at 10 µM (NCI-H23) [%]	growth at 10 µM (NCI-H322M) [%]	growth at 10 µM (T47D) [%]	growth at 10 µM (MCF7) [%]	growth at 10 µM (CAKI-1) [%]	growth at 10 µM (UACC-62 [1]) [%]	growth at 10 µM (CCRF-CEM) [%]	growth at 100 µM (SNB-19) [%]	growth at 10 µM (RPMI-8226) [%]	growth at 10 µM (SK-MEL-2) [%]	growth at 10 µM (HCC 2998) [%]	growth at 0.1 µM (NCI-H460) [%]	growth at 0.01 µM (M14) [%]	growth at 10 µM (HT-29) [%]	growth at 10 µM (SK-OV-3) [%]	growth at 10 µM (OVCAR-8) [%]	growth at 10 µM (NCI/ADR-RES) [%]	growth at 1 µM (COLO 205) [%]	growth at 10 µM (SK-MEL-28) [%]	growth at 10 µM (MDA-MB-468) [%]	other results
Nc1c(C(=O)Nc2ccccc2)sc2nc3c(cc12)CN(Cc1ccccc1)CC3	63	62	58	53	56	57	84	25	72	70	76	102	98	77	12	59	56	93	63	58	growth at 10 µM (TK-10): 19%; growth at 10 µM (U-251): 56%; growth at 10 µM (SR): 54%; growth at 10 µM (BT-549): 65%; growth at 10 µM (A498): -17%; GI50 (HCT-15): 24.7 µM; LC50 (HCT-15): > 100 µM; TGI (HCT-15): > 100 µM; growth at 10 µM (KM12): 60%; growth at 10 µM (HOP-92): 13%; GI50 (UACC-62 [2]): 13.9 µM; LC50 (UACC-62 [2]): > 100 µM; TGI (UACC-62 [2]): > 100 µM; growth at 10 µM (LOX IMVI): 51%; growth at 10 µM (SN12C): 66%; growth at 10 µM (NCI-H522): 70%
COc1cccc(NC(=O)c2sc3nc4c(cc3c2N)CN(Cc2ccccc2)CC4)c1	43	71	39	21	53	31	76	14	83	51	49	101	96	16	11	28	28	92	27	30	growth at 10 µM (TK-10): 28%; growth at 10 µM (U-251): 21%; growth at 10 µM (SR): 40%; growth at 10 µM (BT-549): 23%; growth at 10 µM (A498): 29%; GI50 (HCT-15): 0.93 µM; LC50 (HCT-15): > 100 µM; TGI (HCT-15): > 100 µM; growth at 10 µM (KM12): 57%; growth at 10 µM (HOP-92): 23%; GI50 (UACC-62 [2]): 1.92 µM; LC50 (UACC-62 [2]): > 100 µM; TGI (UACC-62 [2]): 29.8 µM; growth at 10 µM (LOX IMVI): 27%; growth at 10 µM (SN12C): 52%; growth at 10 µM (NCI-H522): 61%
Cc1cc(C)c(NC(=O)c2sc3nc4c(cc3c2N)CN(Cc2ccccc2)CC4)c(C)c1	27	47	12	8	18	37	12	25	13	34	30	103	91	3	36	30	-18	95	46	10	growth at 10 µM (TK-10): 31%; growth at 10 µM (U-251): 26%; growth at 10 µM (BT-549): 30%; growth at 10 µM (A498): -7%; GI50 (HCT-15): 2.12 µM; LC50 (HCT-15): > 100 µM; TGI (HCT-15): > 100 µM; growth at 10 µM (KM12): 15%; growth at 10 µM (HOP-92): 12%; GI50 (UACC-62 [2]): 3.9 µM; LC50 (UACC-62 [2]): > 100 µM; TGI (UACC-62 [2]): 42.4 µM; growth at 10 µM (LOX IMVI): 29%; growth at 10 µM (SN12C): 36%; growth at 10 µM (NCI-H522): -13%
CN1CCc2nc3sc(C(N)=O)c(N)c3c(-c3cccs3)c2C1	3	15	8	12	11	-21	10	14	12	-28	14	114	107	7	15	7	19	69	-2	-35	growth at 10 µM (TK-10): 1%; growth at 10 µM (U-251): 10%; growth at 10 µM (SR): -11%; growth at 10 µM (BT-549): 10%; growth at 10 µM (A498): -15%; GI50 (HCT-15): 3.31 µM; LC50 (HCT-15): > 100 µM; TGI (HCT-15): > 100 µM; growth at 10 µM (KM12): 7%; growth at 10 µM (HOP-92): -4%; GI50 (UACC-62 [2]): 2.38 µM; LC50 (UACC-62 [2]): 72.2 µM; TGI (UACC-62 [2]): 6.56 µM; growth at 10 µM (LOX IMVI): 3%; growth at 10 µM (SN12C): 11%; growth at 10 µM (NCI-H522): 9%
